NCF1 inh: p47phox (human) inhibition. AID 1274. inhibition, % at 24.7 µM. P14598. p47phox/p22phox peptide binding, fluorescence polarization, 2 h. 0.53% of 220,000 active;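 active means inhibition above about 30%, limit read from the data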;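 further: 0% = p47phox with labelled peptide and 100% = labelled peptide alone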
ABCB1 inh: blocks JC-1 efflux by human ABCB1 transporter | P08183 | CCRF-Adr cells, flow cytometry | inhibition, % at 6.6 µM | 0.067% of 190,000 active | AID 1326; in the data active means inhibition above about 40%;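 further: 0% = vehicle and 100% = reference inhibitor; higher value means more JC-1 retained so stronger ABCB1 efflux block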
HMGR II inh: blocks class II HMG-CoA reductase of Enterococcus faecalis. purified E. faecalis HMGR, NADPH absorbance 340 nm kinetic. inhibition, % at 10 µM. 0.41% of 190,000 active;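 active means inhibition above a set limit, the median over all tested compounds plus 3 SD, cut at about 9.5% in these data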;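 further: enzyme runs in reverse so mevalonate oxidation gives rising NADPH absorbance; 0% = complete reaction with DMSO and 100% = background rate lacking mevalonate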
Diaphorase act: counter-screen for diaphorase-based assays: diaphorase activators and chemical reducers; Diaphorase/resazurin coupled assay, resorufin fluorescence, 16 min; hits give high values; 1 = vehicle wells, 0 = NADH-free wells; activation factor at 20 µM; 0.005% of 190,000 active;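 active means diaphorase activity raised at least twofold by the compound at 20 µM; inactive means activation factor below 2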
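Test system: Clostridium kluyveri diaphorase, purified enzyme; input: enzyme 0.07 U/mL final; buffer or medium: 50 mM HEPES pH 7.4 with 4.542 mM MgCl2, 0.005% Tween 20; also added: 0.114 mM NADH and 0.1 mM resazurin, final amounts; schedule: 16 min enzyme reaction, ambient temperature; technique: fluorescence of resorufin, 544 nm excitation, 590 nm emission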
ABCG2 block: inhibitors of human ABCG2 transporter, ABCB1 counter-screen; Q9UNQ0; IgMXP3 cells, JC-1 efflux, flow cytometry; inhibition, % at 6.6 µM; 0.1% of 190,000 active;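 active means inhibition above 80%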;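 further: 0% = DMSO and 100% = nicardipine control wells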
Target sequence (Q9UNQ0 whole entry, looked up): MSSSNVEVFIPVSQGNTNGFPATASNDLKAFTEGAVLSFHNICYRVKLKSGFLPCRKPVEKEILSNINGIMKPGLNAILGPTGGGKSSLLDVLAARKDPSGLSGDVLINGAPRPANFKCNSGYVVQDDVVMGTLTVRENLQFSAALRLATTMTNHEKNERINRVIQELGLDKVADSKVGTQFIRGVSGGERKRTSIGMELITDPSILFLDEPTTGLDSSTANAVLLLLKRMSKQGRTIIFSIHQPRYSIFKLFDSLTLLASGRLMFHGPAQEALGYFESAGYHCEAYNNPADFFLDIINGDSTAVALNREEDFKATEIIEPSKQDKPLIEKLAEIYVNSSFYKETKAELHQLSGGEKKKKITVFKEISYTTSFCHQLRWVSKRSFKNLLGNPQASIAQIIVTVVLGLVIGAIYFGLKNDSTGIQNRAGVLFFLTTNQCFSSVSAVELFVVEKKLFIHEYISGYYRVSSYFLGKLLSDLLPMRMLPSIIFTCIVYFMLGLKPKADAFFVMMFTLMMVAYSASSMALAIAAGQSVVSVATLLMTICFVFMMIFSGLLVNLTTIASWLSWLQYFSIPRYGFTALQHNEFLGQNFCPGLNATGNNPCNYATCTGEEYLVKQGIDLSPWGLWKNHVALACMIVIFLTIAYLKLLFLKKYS
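Test system: IgMXP3 (ABCG2) plus far-red-tagged CCRF-Adr (ABCB1) cells. Reagent: JC-1 dye as substrate. Timing: 10 min exposure at 25 °C with rotation, no wash. Measured by: flow cytometric JC-1 green MFI at 530 nm. Read-out: percent efflux inhibition, scaled nicardipine 100% to DMSO 0%. Control set: nicardipine and DMSO wells.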
Diaphorase inh: counter-screen for diaphorase-based assays: diaphorase inhibitors and chemical oxidizers; inhibition, % at 20 µM; 0.69% of 190,000 active; diaphorase resazurin-to-resorufin fluorescence, NADH, 16 min; bacterial (C. kluyveri) enzyme, not human; AID 1217;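 active means primary screen inhibition at 20 µM above a set limit, cut at about 50% in these data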;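 further: plate controls were DMSO with full reaction for no effect and wells lacking NADH for full effect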
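System: Diaphorase enzyme from Clostridium kluyveri | Amount: Enzyme working solution with 0.14 U/mL diaphorase | Benchmarks: No-NADH positive control and DMSO neutral control | Signal: Fluorescence of resorufin formed from resazurin, Ex 544/Em 590 nm | Schedule: 16-min room-temperature incubation before reading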
* = called active by the depositor; . = no result shown. Compounds with a hit are over-represented: about 1.6% of the library has one in this group of screens.

SMILES	NCF1 inh	ABCB1 inh	HMGR II inh	Diaphorase act	ABCG2 block	Diaphorase inh
CCOC(=O)c1cc(-c2ccc(/C=C3/C(=O)NC(=O)C(C#N)=C3C)o2)ccc1Cl	3	0	2	0.6	-1	40
O=C(O)c1ccc(/C=N/NC(=O)c2cc(-c3ccc4c5c(cccc35)CC4)n[nH]2)cc1	-48	-6	-5	0.3	-16	68*
COc1ccc(-n2c(SCC(=O)N3CCc4ccccc43)nnc2-c2c[nH]c3ccccc23)cc1	52*	1	-7	0.9	10	12
COc1ccccc1NC(=O)C1=C(C)NC(=O)NC1c1ccccc1[N+](=O)[O-] (stereo unspecified)	-6	0	11*	0.8	0	15
Cc1cc(OCC(=O)Nc2ccccc2F)nc(C(C)C)n1	-7	0	2	0.9	4	11
Cc1ccc(/C=C2\SC(N3CCCC3)=NC2=O)cc1	-5	1	-5	0.9	17	7
O=S(=O)(c1cc(Cl)ccc1Cl)n1ccnc1	147*	0	-5	1	-1	-1
Cc1occc1-c1nnc(SCC(=O)Nc2ccccc2)n1C	2	1	0	0.2	2	78*
Cc1ccccc1-c1oc(C)c(C)[n+]1[O-]	-6	0	15*	0.9	0	11
CCOC(=O)c1ccc(-c2ccc(/C=N/NC(=O)CN(c3ccccc3Cl)S(C)(=O)=O)o2)cc1	-40	0	-3	0.9	-1	11
Cc1ccc(CNC(=O)Cn2ccc3ccccc3c2=O)o1	-2	1	-2	0.8	4	16
Cc1cc(Br)ccc1OCCCCN1CCCCC1	48*	0	-1	0.9	-1	10
O=C1c2ccccc2-c2nnc(-c3ccc(F)cc3)cc21	46*	0	-1	0.9	4	10
CCN(CC)S(=O)(=O)c1ccc(S(=O)(=O)N2CCCC2)cc1	-45	0	9.9*	.	2	.
O=S(=O)(NCCNS(=O)(=O)c1ccc(F)cc1)c1ccc(F)cc1	-13	0	-3	0.8	-2	16
CCOc1ccc2noc3c2c1C(=O)c1ccccc1-3	44*	3	-3	0.7	5	30
O=C(CN1C(=O)COc2ccc(Cl)cc21)Nc1ccc2c(c1)OCCO2	-8	1	-6	0.9	4	14
C#CCOCCOCCOCCNc1nc(N2CCN(C(=O)[C@H]([C@@H](C)CC)n3cc([C@@H](N)CC(C)C)nn3)CC2)nc(N2CCN(C(=O)[C@H](Cc3cc4ccccc4[nH]3)n3cc([C@@H](N)Cc4ccc(O)cc4)nn3)CC2)n1	53*	-1	8	1.3	-2	-30
Cc1nc2ccc(NC(=O)c3sccc3C)cc2s1	-1	1	-4	1.2	4	-19
O=C(Nc1ccc2c(c1)C(=O)N(c1ccccc1)C2=O)C1CCCO1 (stereo unspecified)	-8	0	12*	0.9	8	9
COC(=O)CSC1=NS(=O)(=O)c2ccccc21	-2	0	1	1	3	2
COc1cc(CC(NC(C)=O)C(=O)NC2CCN(c3nc(OC)nc(OC)n3)CC2)cc(OC)c1 (stereo unspecified)	-7	.	.	.	.	.
COC(=O)CCC(NC(=O)OCc1ccccc1)C(=O)NC(CC(C)C)C(=O)OC (stereo unspecified)	-7	1	-1	1	1	4
CC(C)CC(C(=O)Nc1oc(-c2ccco2)c(-c2ccco2)c1C#N)N1C(=O)c2ccccc2C1=O (stereo unspecified)	-86	-2	0	0.4	-13	56*
O=C(/C=C/c1ccccc1)NC(=S)NNC(=O)c1cnccn1	-15	.	.	.	.	.
SMILES	NCF1 inh	ABCB1 inh	HMGR II inh	Diaphorase act	ABCG2 block	Diaphorase inh
CC(C(=O)O)N1C(=O)c2ccccc2C1=O (stereo unspecified)	1	0	12*	1	1	1
COc1ccccc1C(=O)N1CCN(CCc2ccccc2)CC1	-10	1	1	0.9	10	12
O=C(NC1CCS(=O)(=O)C1)/C(=C/c1ccco1)NC(=O)c1ccccc1 (stereo unspecified)	-3	0	-3	0.5	1	55*
N#Cc1c(-c2cccc(Br)c2)cc(-c2ccco2)[nH]c1=O	-20	0	-3	0.3	0	67*
O=C(N/N=C/c1ccc[nH]1)c1ccccc1O	-20	0	10*	1	2	3
CCOc1cccc(CNc2ccc(O)cc2)c1OCc1ccc(Cl)cc1	-10	0	-4	0.6	0	44
CCOc1ccc(CNc2ccc(N3CCCC3)cc2)cc1	21	-1	-5	0.3	-2	75*
Cc1cc(C)n(C(=O)c2c([N+](=O)[O-])c(C)nn2C)n1	1	0	-3	0.9	0	9
CN1CCN(CC(O)COc2ccc(C34CC5CC(CC(C5)C3)C4)cc2)CC1 (stereo unspecified)	73*	-1	-7	1.8	0	-80
O=C(N/N=C/c1ccncc1)C1CC1(c1ccccc1)c1ccccc1 (stereo unspecified)	-8	.	.	.	.	.
COc1ccc(Br)cc1C1CC(=O)N2CN(Cc3ccccc3)CSC2=C1C#N (stereo unspecified)	6	0	-2	0.4	-2	57*
COc1ccc(N2C(=O)C(CN3CCCCC3)C2c2ccccc2)cc1 (stereo unspecified)	-9	1	15*	1.2	1	-18
COCCC(=O)N1CCCC(C(=O)c2ccc3c4c(cccc24)CC3)C1 (stereo unspecified)	-9	0	11*	0.9	1	14
Nc1nc(CSc2ncn[nH]2)nc(Nc2ccc(F)cc2)n1	-5	0	-3	0.9	0	13
O=C(Nc1ccc2c(c1)oc1ccc(S(=O)(=O)N3CCCC3)cc12)C1CC1	-9	-1	-7	0.9	110*	15
OC(COc1ccc(OCC(O)CN2CCCCCC2)cc1)CN1CCCCCC1 (stereo unspecified)	-3	0	-2	1.1	-3	-12
NCCSC1CC(=O)N(Cc2ccc(F)cc2)C1=O (stereo unspecified)	-4	0	10*	1	0	-1
CC(C)n1c2ccccc2c2nnc(SCC(=O)OCN3C(=O)c4ccccc4C3=O)nc21	-13	27	1	0.4	6	57*
O=C(NCC1OCCc2ccccc21)c1ccc(NC(=O)c2ccccc2Cl)cc1 (stereo unspecified)	-9	-9	-1	1	0	-3
CCOc1cc(CNc2ccc(S(N)(=O)=O)cc2)cc(Cl)c1OC	-2	0	2	0.9	1	11
O=C(N=Nc1c(O)[nH]c2ccc(Br)cc12)c1cc(-c2cccs2)nc2ccccc12	60*	0	2	1	3	-4
COc1nc(Nc2nc3ccccc3c(=O)[nH]2)nc2ccc(C)cc12	31*	.	.	.	.	.
COc1cc(OC)c(C2CC(=O)N3CN(C)CSC3=C2C#N)cc1OC (stereo unspecified)	3	0	0	0.6	-2	36
CCOC(=O)/C=C/C(=O)OCC(=O)Nc1ccc(C)cc1	-1	1	11*	1	2	-1
